Test [1] addresses T1, Fatty-acid amide hydrolase 1 (Homo sapiens) (UniProt O00519).
T1 sequence (whole entry): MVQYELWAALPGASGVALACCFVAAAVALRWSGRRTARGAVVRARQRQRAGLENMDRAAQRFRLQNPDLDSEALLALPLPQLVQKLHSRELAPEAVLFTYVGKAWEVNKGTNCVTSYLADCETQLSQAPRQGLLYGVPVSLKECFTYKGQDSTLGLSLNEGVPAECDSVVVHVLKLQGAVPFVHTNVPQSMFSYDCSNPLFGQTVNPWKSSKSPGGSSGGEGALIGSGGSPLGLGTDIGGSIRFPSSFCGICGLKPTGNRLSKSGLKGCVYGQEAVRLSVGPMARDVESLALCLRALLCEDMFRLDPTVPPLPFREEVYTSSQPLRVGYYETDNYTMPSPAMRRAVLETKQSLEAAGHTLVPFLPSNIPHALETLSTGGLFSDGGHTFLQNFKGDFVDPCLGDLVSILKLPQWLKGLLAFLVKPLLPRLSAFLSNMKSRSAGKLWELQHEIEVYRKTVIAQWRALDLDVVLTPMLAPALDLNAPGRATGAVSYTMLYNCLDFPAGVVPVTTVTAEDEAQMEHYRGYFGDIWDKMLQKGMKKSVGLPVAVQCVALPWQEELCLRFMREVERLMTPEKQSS
Briefly: Inhibition of human FAAH expressed in Escherichia coli at 1 mM. The gist of the method:
(§1)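 Human FAAH expressed in E. coli, in Tris-HCl pH 7.4, was added on ice to compound or DMSO. [3H]-AEA was added (50,000 dpm; 2 µM final) in Tris-HCl with 0.1% BSA, then incubated 10 min at 37 °C. The reaction was stopped on ice with cold MeOH–CHCl3 (1:1) and centrifuged. [3H]-ethanolamine in the aqueous phase was counted by liquid scintillation, with no-enzyme blanks subtracted.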

Test [2] has as its target T2, Monoglyceride lipase (Homo sapiens) (UniProt Q99685).
T2 sequence (whole entry): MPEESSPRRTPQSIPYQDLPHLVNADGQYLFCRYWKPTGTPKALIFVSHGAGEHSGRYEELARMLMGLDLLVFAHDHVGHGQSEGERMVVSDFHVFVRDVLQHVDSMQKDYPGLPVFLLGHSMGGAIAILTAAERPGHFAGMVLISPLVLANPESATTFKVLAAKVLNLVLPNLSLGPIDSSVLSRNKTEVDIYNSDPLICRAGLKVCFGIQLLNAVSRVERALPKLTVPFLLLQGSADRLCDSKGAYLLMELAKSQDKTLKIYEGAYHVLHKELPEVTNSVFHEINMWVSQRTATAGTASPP
Briefly: Inhibition of human MGL expressed in Escherichia coli at 1 mM. The gist of the method: (§2)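 Human MGL expressed in E. coli was run in Tris-HCl pH 8 with [3H]-oleoylglycerol (50,000 dpm; 10 µM final) as substrate. Otherwise the radiometric hydrolysis protocol was similar: compound or DMSO, chloroform–methanol quench, scintillation counting of the aqueous phase, and subtraction of buffer-only blanks.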

The target of test [3] is T3, Fatty-acid amide hydrolase 1 (Homo sapiens, UniProt O00519).
T3 sequence (O00519 whole entry): T1 sequence (whole entry)
The test is described as follows: Inhibition of human FAAH expressed in Escherichia coli. An outline of the steps: as §1

In test [4] the target is T4, Pancreatic elastase (Sus scrofa) (UniProt P08419+P00772). The test is described as follows: Inhibition of pig pancreatic elastase at 100 uM. The format is protein assay.
Test [5] is described as follows: Inhibition of penicillin-binding protein R39 assessed as residual activity. An outline of the steps:
(§3)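 Compound (100 µM) was incubated with PBP (0.8–2.5 µM) for 16 h at 30 °C in 50 mM sodium phosphate pH 7 with 5% DMF; PBP2a and PBP5 also had 0.5 M NaCl. Free PBP was then labelled with 25 µM fluorescein-ampicillin for 45 min and the reaction stopped with SDS-PAGE loading buffer. Gel fluorescence was quantified, background subtracted, and residual activity given as % of initial (triplicate).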

Test [6] in a line: Inhibition of penicillin-binding protein 2a assessed as residual activity at 100 uM after 16 hrs by SDS-PAGE. An outline of the steps: as §3
Test [7] is described as follows: Inhibition of penicillin-binding protein 2x assessed as residual activity. The gist of the method: as §3
Test [8] can be described thus: Inhibition of penicillin-binding protein 5 assessed as residual activity at 100 uM after 16 hrs by SDS-PAGE. An outline of the steps: as §3
Test [9] addresses T5, Monoglyceride lipase (Homo sapiens, UniProt Q99685).
T5 sequence (Q99685 whole entry): T2 sequence (whole entry)
The test is described as follows: Inhibition of human MGL expressed in Escherichia coli. The gist of the method:
as §2

The species entered for test [10] is Homo sapiens. The test is described as follows: Selectivity ratio of IC50 for human FAAH over IC50 for human MGL.
Test [11] deals with T4, Pancreatic elastase (Sus scrofa). Briefly: Inhibition of pig pancreatic elastase at 10 mM. The format is protein assay.
Test [12] has the same target. The test is described as follows: Inhibition of pig pancreatic elastase at 5 mM. Format: protein assay.
Test [13] shares this target. The test is described as follows: Inhibition of pig pancreatic elastase at 2.5 mM. The format is protein assay.
For test [14] the target is unchanged. The test is described as follows: Inhibition of pig pancreatic elastase at 0.1 mM. The format is protein assay.

Calls of active or inactive are those of the source. No cut-off for these calls is given here.

What is called inhibition is the relative decrease from the control value, in per cent. With `C=CCCCC1CN([Si](C)(C)C(C)(C)C)C1=O` (racemic), the inhibition in [1] was determined as 76.9%; in test [2] it was 54.9%.

For `C=CCCCC1(CCCC=C)CN([Si](C)(C)C(C)(C)C)C1=O`, the inhibition in test [1] was 25.2%; in test [2], 10.3%.

With `C=CCCC1CN([Si](C)(C)C(C)(C)C)C1=O` (racemic), the inhibition amounted to 49.5% in test [1] and 69.9% in [2].

On to `C=CCCCC1CNC1=O` (racemic), for which the inhibition in test [1] stood at 80.9%; in [2], 54.9%.

A word on the IC50: it is the concentration that inhibits the measured activity by half. Higher therefore signals lower potency. Regarding `C=CCCCC1(CCCC=C)CNC1=O`, the inhibition in test [1] worked out at 80.5%; in [2] it was 36.3%. In test [3], the IC50 worked out at 259 µM.

On to `C=CCCC1CNC1=O` (racemic), for which the inhibition was 48% in test [1] and 8.1% in [2].

Consider `C=CCC1CN([Si](C)(C)C(C)(C)C)C1=O` (racemic), for which the inhibition is 43.6% in test [1] and 77.5% in test [2].

With `C=CCCC(=O)N1CC(CC=C)C1=O` (racemic), the values for the inhibition in test [1] and in test [2] were 96.5% and 46.4%, respectively. The molecule also returned a half-inhibitory concentration (IC50) in [3] of 61.8 µM. Besides, in test [4], the result was Active. Besides, the Activity in test [5] turned out to be 73%; in test [6] it was 87%; in [7] it was 108%; in test [8], 104%.

As to `C=CCCCC1CN(C(=O)CCC=C)C1=O` (racemic), the inhibition is 101% in [1] and 62.1% in [2]. Further, the values for the concentration for half-maximal inhibition (IC50) in test [3] and in test [9] were 4.5 µM and 657 µM, respectively. Further, the Ratio IC50 in test [10] was determined as 146. Further, the result in [11], in [12], in [13] and in [14] was inactive.

As for `C=CCCC(=O)N1CC(CCC=C)C1=O` (racemic), the inhibition in test [1] worked out at 103%; in [2] it was 58.1%. For the same molecule, the IC50 in [3] came out at 21.9 µM; in [9], 817 µM. Moreover, the Ratio IC50 in test [10] was determined as 37. The outcome in test [11], in test [12], in test [13] and in [14] was inactive.

On to `C=CCC1CNC1=O` (racemic), for which the inhibition in test [1] was determined as 56.6%; in test [2] it was 15.6%.

For the origin of these results see ChEMBL document CHEMBL1157514, “3-Alkenyl-2-azetidinones as fatty acid amide hydrolase inhibitors” (Bioorg Med Chem Lett, 2008).
